Data as given in ChEMBL document CHEMBL3399948, “Discovery of 7-azaindole derivatives as potent Orai inhibitors showing efficacy in a preclinical model of asthma” (Bioorg Med Chem Lett, 2015).

Key:
[1] = Inhibition of Orai-mediated calcium entry in human Jurkat E6-1 cells after 1 hr by FLIPR assay; format: cell-based
[2] = Inhibition of Orai channel in phytohemagglutinin-stimulated human Jurkat E6-1 cells assessed as NFAT-induced transcription measured as IL-2 level after 20 hrs by ELISA; format: cell-based
[3] = target: Calcium release-activated calcium channel protein 1 (Homo sapiens, UniProt Q96D31); test: Inhibition of human Orai1/STIM1 expressed in HEK293 cells assessed as inhibition of channel-mediated calcium current by electrophysiology assay in presence of 10 mM EGTA; format: cell-based
Calcium release-activated calcium channel protein 1, sequence (Q96D31 whole entry): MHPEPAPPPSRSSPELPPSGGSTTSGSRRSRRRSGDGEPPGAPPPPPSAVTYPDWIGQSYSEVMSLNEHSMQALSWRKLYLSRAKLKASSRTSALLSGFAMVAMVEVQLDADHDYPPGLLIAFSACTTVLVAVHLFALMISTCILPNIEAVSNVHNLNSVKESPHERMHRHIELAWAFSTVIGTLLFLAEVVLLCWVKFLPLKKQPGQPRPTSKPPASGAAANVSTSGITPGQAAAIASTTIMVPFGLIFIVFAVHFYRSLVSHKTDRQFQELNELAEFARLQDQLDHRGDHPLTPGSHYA
Summary of the method: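 Automated whole-cell patch clamp on HEK293 cells stably expressing human STIM1/Orai1. I_CRAC activated by passive store depletion with 10 mM EGTA in the internal solution. Holding potential 0 mV; 100 ms voltage ramps applied every 3 s. IC50 from normalized inhibition, at least 3 cells per concentration; values are mean ± SD of two or more determinations.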

LAD2 = test: Inhibition of degranulation in human LAD2 cells assessed as inhibition of IgE-induced beta-hexosaminidase release preincubated for 30 mins by p-nitrophenyl-N-acetyl-D-glucosamide-based spectrophotometric assay; format: functional, cell-based
Summary of the method: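 Human LAD2 mast cells sensitized overnight with 100 ng/mL biotin-IgE in SCF-containing medium. Supernatant β-hexosaminidase measured with p-nitrophenyl-N-acetyl-glucosamide (pH 4.5, 90 min, 37 °C), stopped with glycine pH 10, absorbance read at 405 nm.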

Blood = test: Inhibition of IL2 secretion in rat whole blood after 24 hrs by Rat IL-2 DuoSet assay; format: functional, tissue-based
Summary of the method: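 Rat whole blood diluted 1:4 in RPMI and stimulated with concanavalin A (62.5 µg/mL) in the presence of increasing compound concentrations for 24 h. Supernatant IL-2 quantified by rat IL-2 ELISA against a standard curve; IC50 derived.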

CHO = test: Cytotoxicity against CHO cells; format: cell-based; details: Cricetulus griseus
[4] = Drug metabolism in rat liver microsomes at 5 uM after 30 mins in presence of NADPH; format: ADME; details: read-out: Drug metabolism
Summary of the method: (§1)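 Rat or human hepatic microsomes (1 mg/mL protein) incubated with 5 µM compound plus NADPH for 30 min at 37 °C; result given as percent metabolized.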

[5] = Drug metabolism in human liver microsomes at 5 uM after 30 mins in presence of NADPH; format: ADME; details: read-out: Drug metabolism; summary of the method: as §1
[6] = Passive permeability of the compound at 20 uM by PAMPA; format: ADME; details: read-out: permeability
[7] = Terminal half life in Wistar rat at 1 mg/kg, iv; format: ADME, organism-based; parameters: dose 1 mg/kg, route intravenous; details: in vivo, read-out: beta t1/2 (converted)
[8] = AUC (0 to 24 hrs) in Wistar rat at 1 mg/kg, iv; format: ADME, organism-based; parameters: time < 24 hr, dose 1 mg/kg, route intravenous; details: plasma
[9] = Clearance in Wistar rat at 1 mg/kg, iv; format: ADME, organism-based; parameters: dose 1 mg/kg, route intravenous; details: in vivo
[10] = Volume of distribution at steady state in Wistar rat at 1 mg/kg, iv; format: ADME, organism-based; parameters: dose 1 mg/kg, route intravenous; details: in vivo, read-out: Vdss
[11] = Cmax in Wistar rat at 10 mg/kg, po; format: ADME, organism-based; parameters: dose 10 mg/kg, route oral; details: in vivo
[12] = AUC (0 to 24 hrs) in Wistar rat at 10 mg/kg, po; format: ADME, organism-based; parameters: time < 24 hr, dose 10 mg/kg, route oral; details: plasma
[13] = Oral bioavailability in Wistar rat at 10 mg/kg; format: ADME, organism-based; details: in vivo
[14] = Solubility of the compound in water; format: physicochemical
[15] = Plasma protein binding in Wistar rat; format: ADME, cell-free; details: read-out: PPB
Rattus norvegicus [16] = test: (§2) Antiinflammatory activity against ovalbumin-induced model of allergic inflammation in brown Norway rat assessed as inhibition of eosinophil infiltration in bronchoalveolar lavage fluid at 1 mg/kg, po bid 1 hr before and 6.5 hrs post ovalbumin challenge measured 24 hrs post challenge relative to vehicle-treated control; format: functional; details: Lung
[17] = Lipophilicity, log D of the compound at pH 7.4; format: physicochemical; details: buffer
Rattus norvegicus [18] = test: as §2, with “at 3” for “at 1”; format: functional; details: Lung
Summary of the method: (§3)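 Brown Norway rats (200-250 g) sensitized i.p. with OVA/Alum on days 0, 14 and 21, then challenged with OVA aerosol on day 28. Oral dosing at 3, 10 or 30 mg/kg bid, 1 h before and 6.5 h after challenge. Vehicle: TPGS 11.7%, PEG-400 40%, propylene glycol 15%, water 33.3%. Eight rats per group. BALF eosinophils counted 24 h post-challenge; inhibition expressed versus vehicle. Dexamethasone served as positive control. Plasma levels measured by UPLC-MS.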

Rattus norvegicus [19] = test: as §2, with “at 10” for “at 1”; format: functional; details: Lung; summary of the method: as §3
Rattus norvegicus [20] = test: as §2, with “at 30” for “at 1”; format: functional; details: Lung; summary of the method: as §3
Rattus norvegicus [21] = test: as §2, with “compound administered orally” for “at 1 mg/kg, po”; format: functional, organism-based; details: Lung; summary of the method: as §3
Rattus norvegicus [22] = test: as §2, with “against po dosed” for “against”, “plasma level >3-fold above IC50 for rat IL-2 inhibition compound administered” for “1 mg/kg, po”; format: functional; summary of the method: as §3

Cc1cc(C(F)(F)F)ncc1-c1cnc2[nH]c(-c3c(F)cccc3Cl)cc2c1
IC50 [1]: 0.129 µM | IC50 [2]: 0.12 µM

COc1cc(C)c(-c2cnc3[nH]c(-c4c(F)cccc4Cl)cc3c2)cn1
IC50 [1]: 0.071 µM | IC50 [2]: 0.04 µM | IC50 [3]: 0.104 µM | IC50 (LAD2): 0.443 µM | IC50 (Blood): 1.3 µM | IC50 (CHO): > 100 µM | metabolised at 0.5 h, 5 µM [4]: 10% | metabolised at 0.5 h, 5 µM [5]: 15% | Papp at 20 µM [6]: 0.1 ×10⁻⁶ cm/s | half-life [7]: 2.1 h | AUC(0-t) at 24 h [8]: 596 ng·h/mL | clearance [9]: 24 mL/min/kg | Vd [10]: 4.2 L/kg | Cmax [11]: 153 ng/mL | AUC(0-t) at 24 h [12]: 2180 ng·h/mL | bioavailability [13]: 37% | solubility [14]: < 5 µg/mL

Cn1nc(C(F)(F)F)cc1-c1cnc2[nH]c(C3CCCCC3)cc2c1
IC50 [1]: 0.31 µM | IC50 [2]: 0.183 µM

Cc1cc(OC(F)F)ncc1-c1cnc2[nH]c(-c3c(F)cccc3Cl)cc2c1
IC50 [1]: 0.064 µM | IC50 [2]: 0.15 µM

Cn1nc(C(F)(F)F)cc1-c1cnc2[nH]c(C3CCOCC3)cc2c1
IC50 [1]: > 10 µM

Cn1nc(C(F)(F)F)cc1-c1cnc2[nH]c(-c3c(F)cccc3Cl)cc2c1
IC50 [1]: 0.066 µM | IC50 [2]: 0.023 µM | IC50 [3]: < 0.1 µM | IC50 (LAD2): 0.372 µM | IC50 (Blood): 0.5 µM | IC50 (CHO): > 100 µM | metabolised at 0.5 h, 5 µM [4]: < 5% | metabolised at 0.5 h, 5 µM [5]: < 5% | Papp at 20 µM [6]: < 0.05 ×10⁻⁶ cm/s | solubility [14]: < 5 µg/mL | fraction unbound [15]: < 0.001

CNCc1ccc(-c2cnc3[nH]c(-c4c(F)cccc4Cl)cc3c2)c(C)c1
IC50 [1]: 10 µM

Fc1cccc(Cl)c1-c1cc2cc(-c3cc4c(cc3Cl)OC(F)(F)O4)cnc2[nH]1
IC50 [1]: 0.12 µM | IC50 [2]: 0.056 µM | solubility [14]: < 1 µg/mL

Cc1cc(S(=O)(=O)N2CCOCC2)ccc1-c1cnc2[nH]c(-c3c(F)cccc3Cl)cc2c1
IC50 [1]: 10 µM

Cn1nc(C(F)(F)F)cc1-c1cnc2[nH]c(Cc3ccccc3)cc2c1
IC50 [1]: 1.4 µM | IC50 [2]: 3 µM

Cc1cc(S(C)(=O)=O)ccc1-c1cnc2[nH]c(-c3c(F)cccc3Cl)cc2c1
IC50 [1]: 0.28 µM | IC50 [2]: 0.29 µM

Cc1nc2cc(-c3cnc4[nH]c(-c5c(F)cccc5Cl)cc4c3)c(Cl)cc2o1
IC50 [1]: 0.088 µM | IC50 [2]: 0.117 µM | solubility [14]: < 1 µg/mL

CNS(=O)(=O)c1ccc(-c2cnc3[nH]c(-c4c(F)cccc4Cl)cc3c2)c(C)c1
IC50 [1]: 0.155 µM | IC50 [2]: 0.18 µM

COc1ncc(-c2cnc3[nH]c(-c4c(F)cccc4Cl)cc3c2)c(C)n1
IC50 [1]: 10 µM

C[C@@H]1C[C@H]2[C@@H]3CCC4=CC(=O)C=C[C@]4(C)[C@@]3(F)[C@@H](O)C[C@]2(C)[C@@]1(O)C(=O)CO [DEXAMETHASONE]
inhibition in vivo at 1 mg/kg (Rattus norvegicus [16]): 100%

Cc1cc(=O)n(C)cc1-c1cnc2[nH]c(-c3c(F)cccc3Cl)cc2c1
IC50 [1]: > 10 µM

COc1ccc(OC)c(-c2ccc(NC(=O)c3ccncc3F)cc2)c1
logD [17]: 3.5 | IC50 [1]: 0.082 µM | IC50 [2]: 0.01 µM

Cc1cc(=O)[nH]cc1-c1cnc2[nH]c(-c3c(F)cccc3Cl)cc2c1
IC50 [1]: > 10 µM

COc1cc(OC)c(-c2cnc3[nH]c(-c4c(F)cccc4Cl)cc3c2)cn1
IC50 [1]: 0.15 µM | IC50 [2]: 0.068 µM | IC50 [3]: 0.44 µM | IC50 (LAD2): 0.63 µM | IC50 (Blood): 0.74 µM | IC50 (CHO): > 100 µM | metabolised at 0.5 h, 5 µM [4]: 10% | metabolised at 0.5 h, 5 µM [5]: < 5% | Papp at 20 µM [6]: 0.66 ×10⁻⁶ cm/s | half-life [7]: 8 h | AUC(0-t) at 24 h [8]: 1820 ng·h/mL | clearance [9]: 8 mL/min/kg | Vd [10]: 5 L/kg | Cmax [11]: 807 ng/mL | AUC(0-t) at 24 h [12]: 11200 ng·h/mL | bioavailability [13]: 62% | solubility [14]: < 5 µg/mL | inhibition in vivo at 3 mg/kg (Rattus norvegicus [18]): 9% | inhibition in vivo at 10 mg/kg (Rattus norvegicus [19]): 68% | inhibition in vivo at 30 mg/kg (Rattus norvegicus [20]): 75% | inhibition (Rattus norvegicus [21]): Dose-dependent effect | inhibition (INH) (Rattus norvegicus [22]): 70%

Cc1nnsc1C(=O)Nc1ccc(-n2nc(C(F)(F)F)cc2C(F)(F)F)cc1
logD [17]: 4.4 | IC50 [1]: 0.075 µM | IC50 [2]: 0.01 µM

Cc1cc(S(=O)(=O)N(C)C)ccc1-c1cnc2[nH]c(-c3c(F)cccc3Cl)cc2c1
IC50 [1]: 0.55 µM | IC50 [2]: 0.119 µM

Cn1nc(C(F)(F)F)cc1-c1cnc2[nH]c(-c3c(F)cccc3F)cc2c1
IC50 [1]: 0.14 µM | IC50 [2]: 0.073 µM

Cn1nc(C(F)(F)F)cc1-c1cnc2[nH]c(-c3ccccc3Cl)cc2c1
IC50 [1]: 0.16 µM | IC50 [2]: 0.26 µM

Cn1nc(C(F)(F)F)cc1-c1cnc2[nH]c(C3CCCC3)cc2c1
IC50 [1]: 0.26 µM | IC50 [2]: 0.27 µM
